Experimental data of several laboratories.
Lines come from different studies, so protocols differ.

| Structure (SMILES) | cell line | observed | mode | method | time | setting | IC50 |
| --- | --- | --- | --- | --- | --- | --- | --- |
| COc1ccccc1/C=C/CNCC(O)COc1ccc(C2CCCCC2)cc1 (stereo not shown) | NCI-H1299 | cell growth or viability | – | CCK-8 | 72 h | – | 29.5 µM |
| Cc1[nH]c(/C=C2\C(=O)Nc3ccc(S(=O)(=O)N(C)c4cccc(Cl)c4)cc32)c(C)c1C(=O)N1CCN(C)CC1 | Rh30 | cell growth or viability | – | – | 72 h | – | 4.7 µM |
| Cc1ccc2nc(-c3c(F)cccc3Cl)[nH]c2c1 | human Rhabdomyosarcoma cell | cell growth or viability | – | MTT | 48 h | – | 45.1 µM |
| O=C(/C=C(/C=C/c1cccnc1)NCCCO)/C=C/c1cccnc1 | CHO-K1 | cell growth or viability | – | SRB | 72 h | – | > 75 µM |
| NNc1nc(NCc2ccccc2)nc(Nc2ccc(Br)cc2)n1 | SK-BR-3 | cell growth or viability | – | SRB | 72 h | – | > 30 µM |
| O=C(/C=C(O)/C=C/c1c[nH]c2ccccc12)/C=C/c1c[nH]c2ccccc12 | CHO-K1 | cell growth or viability | – | MTT | 72 h | – | 7.9 µM |
| O=C(/C=C(O)/C=C/c1ccc2ccccc2n1)/C=C/c1c[nH]c2ccccc12 | CHO-K1 | cell growth or viability | – | MTT | 72 h | – | 41.6 µM |
| CCn1c(-c2nnc(NC(=O)c3cc4c([nH]c5ccccc54)c(-c4ccc(C)cc4)n3)s2)cc2ccccc21 | HL-60 | cell growth or viability | – | MTT | 72 h | – | 39.6 µM |
| O=C(/C=C(O)/C=C/c1cccnc1)/C=C/c1cccnc1 | CHO-K1 | cell growth or viability | – | SRB | 72 h | – | 10.5 µM |
| O=C(Cn1ccnc1[N+](=O)[O-])NCc1ccccc1 | RAW264.7 | cell growth or viability | – | MTT | – | – | > 240 µM |
| COc1cc(/C=C/C(=O)/C=C(O)/C=C/c2ccccn2)ccc1O | CHO-K1 | cell growth or viability | – | SRB | 72 h | – | 30.9 µM |
| CCCCN(CCCC)C(=O)c1ncn2c(=O)n(C)nnc12 | D54 | cell growth or viability | – | resazurin | 7 days | – | 11 µM |
| Cc1cc(Nc2ncc(Cl)c(Nc3ccccc3S(=O)(=O)C(C)C)n2)c(OC(C)C)cc1C1CCNCC1 | Rh30 | cell growth or viability | – | – | 72 h | – | 0.64 µM |
| COc1cc(/C=C/c2cc(/C=C/c3cccc4cnccc34)[nH]n2)ccc1O | CHO-K1 | cell growth or viability | – | SRB | 72 h | – | 7.9 µM |
| Nc1ccc(-c2nc3cnccn3c2N)cc1 | Vero | cell growth or viability | – | MTT | 48 h | – | 96 µM |
| COc1ccccc1NCCCNCC(O)COc1cccc2[nH]c3ccccc3c12 (stereo not shown) | NCI-H1299 | cell growth or viability | – | CCK-8 | 72 h | – | 8.9 µM |
| COc1cc(/C=C/C(=O)/C=C(O)/C=C/c2ccncc2)ccc1O | CHO-K1 | cell growth or viability | – | MTT | 72 h | – | 13.3 µM |
| c1ccc2[nH]c(-c3ccncc3)nc2c1 | human Rhabdomyosarcoma cell | cell growth or viability | – | MTT | 48 h | – | 31.2 µM |
| O=C(/C=C(O)/C=C/c1ccc[nH]1)/C=C/c1ccc[nH]1 | CHO-K1 | cell growth or viability | – | MTT | 72 h | – | 6.9 µM |
| Brc1ccc(Nc2nc(NCCc3ccccc3)nc(NCCc3ccccc3)n2)cc1 | SK-BR-3 | cell growth or viability | – | SRB | 72 h | – | 25.3 µM |
| COc1ccccc1OCCNC(=O)COc1cccc2[nH]c3ccccc3c12 | NCI-H1299 | cell growth or viability | – | CCK-8 | 72 h | – | > 100 µM |
| CCOc1ccc(-c2nc3ccc(C)cc3[nH]2)cc1 | human Rhabdomyosarcoma cell | cell growth or viability | – | MTT | 48 h | – | 76.2 µM |
| COc1ccccc1NCC(O)COc1cccc2[nH]c3ccccc3c12 (stereo not shown) | NCI-H1299 | cell growth or viability | – | CCK-8 | 72 h | – | > 100 µM |
| Cc1ccc2nc(-c3ccco3)n(Cc3ccccc3)c2c1 | human Rhabdomyosarcoma cell | cell growth or viability | – | MTT | – | – | 39.2 µM |
| COc1cc(/C=C/C(=O)CC(=O)/C=C/c2ccc(O)c(OC)c2)ccc1O | CHO-K1 | cell growth or viability | – | SRB | 72 h | – | 38.8 µM |

| Structure (SMILES) | cell line | observed | mode | method | time | setting | IC50 |
| --- | --- | --- | --- | --- | --- | --- | --- |
| Cn1nnc2c(Cl)ncn2c1=O | D54 | cell growth or viability | – | resazurin | 7 days | – | 21 µM |
| COc1cc(/C=C/C(=O)/C=C(O)/C=C/c2cccnc2)ccc1O | CHO-K1 | cell growth or viability | – | SRB | 72 h | – | 36.1 µM |
| COc1ccccc1OCCN(C)CC(O)COc1cccc2[nH]c3ccccc3c12 (stereo not shown) | NCI-H1299 | cell growth or viability | – | CCK-8 | 72 h | – | 39.5 µM |
| Clc1ccc(-c2nc3ccccc3n2Cc2ccccc2)cc1 | human Rhabdomyosarcoma cell | cell growth or viability | – | MTT | – | – | 31.7 µM |
| CCn1c(-c2nnc(NC(=O)c3cc4c([nH]c5ccccc54)c(-c4cc(OC)c(OC)c(OC)c4)n3)s2)cc2ccccc21 | HL-60 | cell growth or viability | – | MTT | 72 h | – | 43.2 µM |
| COCCCNC(=C\C(=O)/C=C/c1cccnc1)/C=C/c1cccnc1 | CHO-K1 | cell growth or viability | – | SRB | 72 h | – | 24.1 µM |
| O=C(O)Cc1ccccc1Nc1c(Cl)cccc1Cl | RAW264.7 | reactive oxygen species | inhibitor | – | – | LPS-stimulated | 50.1 µM |
| C/C(=N\O)c1ccc(-c2cccc(O)c2)c(Cl)c1O | NCI-H1299 | cell growth or viability | – | MTT | 48 h | – | 17.8 µM |
| COc1ccccc1/C=C/CNCC(O)COc1cccc2[nH]c3ccccc3c12 (stereo not shown) | NCI-H1299 | cell growth or viability | – | CCK-8 | 72 h | – | 7.2 µM |
| COc1cc([C@@H]2c3cc4c(cc3[C@@H](O[C@@H]3O[C@@H]5CO[C@@H](C)O[C@H]5[C@H](O)[C@H]3O)[C@H]3COC(=O)[C@H]23)OCO4)cc(OC)c1O | SMMC-7721 | cell growth or viability | – | MTT | 48 h | – | 8.12 µM |
| CCOc1cc(-c2nc3ccccc3[nH]2)ccc1O | human Rhabdomyosarcoma cell | cell growth or viability | – | MTT | 48 h | – | 29.4 µM |
| COc1ccccc1CNCC(O)COc1cccc2[nH]c3ccccc3c12 (stereo not shown) | NCI-H1299 | cell growth or viability | – | CCK-8 | 72 h | – | 14.8 µM |
| COc1cccc2c1C(=O)c1c(O)c3c(c(O)c1C2=O)C[C@@](O)(C(=O)CO)C[C@@H]3O[C@H]1C[C@H](N)[C@H](O)[C@H](C)O1 | CHO-K1 | cell growth or viability | – | MTT | 72 h | – | 2.5 µM |
| COc1cc(Nc2nccc(-c3cnn4nc(OC)ccc34)n2)cc(C(F)(F)F)c1 | SNU-840 | cell growth or viability | – | ATP luminescence | – | – | 0.37 µM |
| O=C(/C=C(O)/C=C/c1ccncc1)/C=C/c1c[nH]c2ccccc12 | CHO-K1 | cell growth or viability | – | MTT | 72 h | – | 42.9 µM |
| O=C1C=C(/C=C/c2cccnc2)N(CCCO)C(c2cccnc2)C1 (stereo not shown) | CHO-K1 | cell growth or viability | – | SRB | 72 h | – | > 75 µM |
| Cc1ccc2nc(-c3ccc(Cl)cc3Cl)[nH]c2c1 | human Rhabdomyosarcoma cell | cell growth or viability | – | MTT | 48 h | – | 29.9 µM |
| CC(C)C[C@H](NC(=O)[C@H](Cc1ccccc1)NC(=O)c1cnccn1)B(O)O | SNU-840 | cell growth or viability | – | ATP luminescence | – | – | 0.0081 µM |
| CC(=O)O[C@H]1C(=O)[C@@]2(C)[C@H]([C@H](OC(=O)c3ccccc3)[C@]3(O)C[C@H](OC(=O)[C@H](O)[C@@H](NC(=O)c4ccccc4)c4ccccc4)C(C)=C1C3(C)C)[C@]1(OC(C)=O)CO[C@@H]1C[C@@H]2O | MDA-MB-436 | cell growth or viability | – | ATP luminescence | 72 h | – | 0.0099 µM |
| CC(C)(C)Nc1c(-c2ccc([N+](=O)[O-])cc2)nc2ccccn12 | Vero | cell growth or viability | – | MTT | 48 h | – | 85 µM |
| O=C(/C=C(/C=C/c1cccnc1)NC1CCCCC1)/C=C/c1cccnc1 | CHO-K1 | cell growth or viability | – | MTT | 72 h | – | 16.8 µM |
| Nc1ccccc1-c1nc2cnccn2c1NC1CCCCC1 | Vero | cell growth or viability | – | MTT | 48 h | – | 75 µM |
| O=C(/C=C(/C=C/c1cccnc1)NCCO)/C=C/c1cccnc1 | CHO-K1 | cell growth or viability | – | SRB | 72 h | – | > 75 µM |
| C=CCn1c(-c2ccc([N+](=O)[O-])cc2)nc2ccc(C)cc21 | human Rhabdomyosarcoma cell | cell growth or viability | – | MTT | – | – | 86 µM |
